Reference: ChEMBL document CHEMBL1140876, “Synthesis and antibacterial property of quinolines with potent DNA gyrase activity” (2009)
In brackets after ≈: the same amount, converted by molar mass. Activity calls are given as the source filed them. The calls are words filed in the database; no cut-off is given here.

Tests used:
Bacillus subtilis [1] = experiment: Antimicrobial activity against Bacillus subtilis at 15 ug after 24 hrs by disk diffusion method; type: functional; conditions: read-out: IZ
Summary of the method: (§1)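 Inoculum made in 0.85% saline against McFarland standard, swabbed evenly onto nutrient agar; sterile filter-paper discs set equidistant and loaded with equal volumes of drug at varying amounts; zone of inhibition measured after 24 h at 37 °C; ciprofloxacin reference.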

Pseudomonas aeruginosa [2] = experiment: Antimicrobial activity against Pseudomonas aeruginosa at 15 ug after 24 hrs by disk diffusion method; type: functional; conditions: read-out: IZ; summary of the method: as §1
Pseudomonas aeruginosa [3] = experiment: Antimicrobial activity against Pseudomonas aeruginosa at 20 ug after 24 hrs by disk diffusion method; type: functional; conditions: read-out: IZ; summary of the method: as §1
[4] = Inhibition of DNA gyrase assessed as pBR322 DNA relaxation at 1 uM
Summary of the method: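 Relaxation without ATP: gyrase (60 nM) with supercoiled pBR322 DNA (6 nM) and drug at […] for 1 h at 37 °C; relaxation judged by gel. Ciprofloxacin, novobiocin and nalidixic acid comparators.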

Pseudomonas aeruginosa [5] = experiment: Antimicrobial activity against Pseudomonas aeruginosa at 5 ug after 24 hrs by disk diffusion method; type: functional; conditions: read-out: IZ; summary of the method: as §1
Staphylococcus aureus [6] = experiment: Antimicrobial activity against Staphylococcus aureus at 20 ug after 24 hrs by disk diffusion method; type: functional; conditions: read-out: IZ; summary of the method: as §1
Salmonella typhimurium [7] = experiment: Antimicrobial activity against Salmonella Typhimurium at 20 ug after 24 hrs by disk diffusion method; type: functional, Salmonella enterica subsp. enterica serovar Typhimurium; conditions: Salmonella enterica, read-out: IZ; summary of the method: as §1
Klebsiella pneumoniae [8] = experiment: Antimicrobial activity against Klebsiella pneumoniae at 15 ug after 24 hrs by disk diffusion method; type: functional; conditions: read-out: IZ; summary of the method: as §1
Salmonella typhi = experiment: Antimicrobial activity against Salmonella typhi by broth microdilution assay; type: functional, Salmonella enterica subsp. enterica serovar Typhi; conditions: Salmonella enterica
Summary of the method: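 Broth microdilution in 96-well plates following the NCCLS 1997 protocol. Final inoculum was 10^5 cfu/mL, with a control organism run alongside. Plates were incubated at 35.7 °C in air for 18–20 h. MIC is the lowest concentration with no visible growth.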

Klebsiella pneumoniae [9] = experiment: Antimicrobial activity against Klebsiella pneumoniae at 20 ug after 24 hrs by disk diffusion method; type: functional; conditions: read-out: IZ; summary of the method: as §1
Staphylococcus aureus [10] = experiment: Antimicrobial activity against Staphylococcus aureus at 5 ug after 24 hrs by disk diffusion method; type: functional; conditions: read-out: IZ; summary of the method: as §1
Klebsiella pneumoniae [11] = experiment: Antimicrobial activity against Klebsiella pneumoniae by broth microdilution assay; type: functional
Summary of the method: (§2)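 Broth microdilution per NCCLS 1997 in 96-well plate; final inoculum 10^5 cfu/mL; incubated 35.7 °C in air 18–20 h; MIC read as lowest concentration with no visible growth.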

Escherichia coli [12] = experiment: Antimicrobial activity against Escherichia coli at 15 ug after 24 hrs by disk diffusion method; type: functional; conditions: read-out: IZ; summary of the method: as §1
Klebsiella pneumoniae [13] = experiment: Antimicrobial activity against Klebsiella pneumoniae at 10 ug after 24 hrs by disk diffusion method; type: functional; conditions: read-out: IZ; summary of the method: as §1
Staphylococcus aureus [14] = experiment: Antimicrobial activity against Staphylococcus aureus by broth microdilution assay; type: functional; summary of the method: as §2
Salmonella typhimurium [15] = experiment: Antimicrobial activity against Salmonella Typhimurium at 10 ug after 24 hrs by disk diffusion method; type: functional, Salmonella enterica subsp. enterica serovar Typhimurium; conditions: Salmonella enterica, read-out: IZ; summary of the method: as §1
Bacillus subtilis [16] = experiment: Antimicrobial activity against Bacillus subtilis at 25 ug after 24 hrs by disk diffusion method; type: functional; conditions: read-out: IZ; summary of the method: as §1
Salmonella typhimurium [17] = experiment: Antimicrobial activity against Salmonella Typhimurium at 25 ug after 24 hrs by disk diffusion method; type: functional, Salmonella enterica subsp. enterica serovar Typhimurium; conditions: Salmonella enterica, read-out: IZ; summary of the method: as §1
Klebsiella pneumoniae [18] = experiment: Antimicrobial activity against Klebsiella pneumoniae at 25 ug after 24 hrs by disk diffusion method; type: functional; conditions: read-out: IZ; summary of the method: as §1
Bacillus subtilis [19] = experiment: Antimicrobial activity against Bacillus subtilis at 20 ug after 24 hrs by disk diffusion method; type: functional; conditions: read-out: IZ; summary of the method: as §1
Escherichia coli [20] = experiment: Antimicrobial activity against Escherichia coli at 20 ug after 24 hrs by disk diffusion method; type: functional; conditions: read-out: IZ; summary of the method: as §1
Pseudomonas aeruginosa [21] = experiment: Antimicrobial activity against Pseudomonas aeruginosa at 10 ug after 24 hrs by disk diffusion method; type: functional; conditions: read-out: IZ; summary of the method: as §1
Escherichia coli [22] = experiment: Antimicrobial activity against Escherichia coli at 25 ug after 24 hrs by disk diffusion method; type: functional; conditions: read-out: IZ; summary of the method: as §1
Escherichia coli [23] = experiment: Inhibition of DNA gyrase gene expression in Escherichia coli assessed as decrease in band intensity by RT-PCR amplification
Summary of the method: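 E. coli treated with drug; total RNA from cells sampled up to 24 h; 2 µg RNA to cDNA with MMLV reverse transcriptase; gyrase gene PCR (94 °C 4 min initial denaturation, 72 °C 7 min final extension); products on agarose gel, band intensity normalized to GAPDH; untreated cells as negative control.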

Pseudomonas aeruginosa [24] = experiment: Antimicrobial activity against Pseudomonas aeruginosa by broth microdilution assay; type: functional; summary of the method: as §2
Escherichia coli [25] = experiment: Antimicrobial activity against Escherichia coli at 10 ug after 24 hrs by disk diffusion method; type: functional; conditions: read-out: IZ; summary of the method: as §1
Staphylococcus aureus [26] = experiment: Antimicrobial activity against Staphylococcus aureus at 10 ug after 24 hrs by disk diffusion method; type: functional; conditions: read-out: IZ; summary of the method: as §1
[27] = Inhibition of DNA gyrase assessed as conversion of relaxed pBR322 to supercoiled form
Summary of the method: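 Supercoiling in 15 µL reactions: gyrase assay buffer, 150 ng relaxed pBR322, 2–3 µL purified DNA gyrase, 3 h at 37 °C (E. coli); stopped with 50% glycerol/0.25% bromophenol blue; 1% agarose in 1× TBE pH 8.3, 90 V 3 h; ethidium bromide stain; supercoiled band brightness by densitometry. Ciprofloxacin comparator.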

Staphylococcus aureus [28] = experiment: Antimicrobial activity against Staphylococcus aureus at 25 ug after 24 hrs by disk diffusion method; type: functional; conditions: read-out: IZ; summary of the method: as §1
Klebsiella pneumoniae [29] = experiment: Antimicrobial activity against Klebsiella pneumoniae at 5 ug after 24 hrs by disk diffusion method; type: functional; conditions: read-out: IZ; summary of the method: as §1
Pseudomonas aeruginosa [30] = experiment: Antimicrobial activity against Pseudomonas aeruginosa at 25 ug after 24 hrs by disk diffusion method; type: functional; conditions: read-out: IZ; summary of the method: as §1
Bacillus subtilis [31] = experiment: Antimicrobial activity against Bacillus subtilis by broth microdilution assay; type: functional; summary of the method: as §2
Salmonella typhimurium [32] = experiment: Antimicrobial activity against Salmonella Typhimurium at 5 ug after 24 hrs by disk diffusion method; type: functional, Salmonella enterica subsp. enterica serovar Typhimurium; conditions: Salmonella enterica, read-out: IZ; summary of the method: as §1
Staphylococcus aureus [33] = experiment: Antimicrobial activity against Staphylococcus aureus at 15 ug after 24 hrs by disk diffusion method; type: functional; conditions: read-out: IZ; summary of the method: as §1
Escherichia coli [34] = experiment: Antimicrobial activity against Escherichia coli by broth microdilution assay; type: functional; summary of the method: as §2
Escherichia coli [35] = experiment: Antimicrobial activity against Escherichia coli at 5 ug after 24 hrs by disk diffusion method; type: functional; conditions: read-out: IZ; summary of the method: as §1
Salmonella typhimurium [36] = experiment: Antimicrobial activity against Salmonella Typhimurium at 15 ug after 24 hrs by disk diffusion method; type: functional, Salmonella enterica subsp. enterica serovar Typhimurium; conditions: Salmonella enterica, read-out: IZ; summary of the method: as §1

Cn1c(=O)c2cc3n(c2n(C)c1=O)CC1C3Nc2ccc(Cl)cc2C1(C)C (configuration not stated)
zone of inhibition at 15 µg/disc (Bacillus subtilis [1]): 6 mm | zone of inhibition at 15 µg/disc (Pseudomonas aeruginosa [2]): 16 mm | zone of inhibition at 20 µg/disc (Pseudomonas aeruginosa [3]): 20 mm | Activity [4]: Active | zone of inhibition at 5 µg/disc (Pseudomonas aeruginosa [5]): 10 mm | zone of inhibition at 20 µg/disc (Staphylococcus aureus [6]): 30 mm | zone of inhibition at 20 µg/disc (Salmonella typhimurium [7]): 22 mm | zone of inhibition at 15 µg/disc (Klebsiella pneumoniae [8]): 30 mm | MIC50 (Salmonella typhi): 0.09 µg/mL (≈ 0.234 µM) | MIC90 (Salmonella typhi): 0.15 µg/mL (≈ 0.39 µM) | zone of inhibition at 20 µg/disc (Klebsiella pneumoniae [9]): 34 mm | zone of inhibition at 5 µg/disc (Staphylococcus aureus [10]): 20 mm | MIC50 (Klebsiella pneumoniae [11]): 0.125 µg/mL (≈ 0.325 µM) | MIC90 (Klebsiella pneumoniae [11]): 2 µg/mL (≈ 5.2 µM) | zone of inhibition at 15 µg/disc (Escherichia coli [12]): 18 mm | zone of inhibition at 10 µg/disc (Klebsiella pneumoniae [13]): 26 mm | MIC50 (Staphylococcus aureus [14]): 0.25 µg/mL (≈ 0.65 µM) | zone of inhibition at 10 µg/disc (Salmonella typhimurium [15]): 16 mm | zone of inhibition at 25 µg/disc (Bacillus subtilis [16]): 9 mm | zone of inhibition at 25 µg/disc (Salmonella typhimurium [17]): 24 mm | zone of inhibition at 25 µg/disc (Klebsiella pneumoniae [18]): 36 mm | zone of inhibition at 20 µg/disc (Bacillus subtilis [19]): 7 mm | zone of inhibition at 20 µg/disc (Escherichia coli [20]): 20 mm | zone of inhibition at 10 µg/disc (Pseudomonas aeruginosa [21]): 14 mm | zone of inhibition at 25 µg/disc (Escherichia coli [22]): 23 mm | Activity (Escherichia coli [23]): Active | MIC50 (Pseudomonas aeruginosa [24]): 0.125 µg/mL (≈ 0.325 µM) | MIC90 (Pseudomonas aeruginosa [24]): 1 µg/mL (≈ 2.6 µM) | zone of inhibition at 10 µg/disc (Escherichia coli [25]): 16 mm | zone of inhibition at 10 µg/disc (Staphylococcus aureus [26]): 24 mm | Activity [27]: Active | zone of inhibition at 25 µg/disc (Staphylococcus aureus [28]): 36 mm | zone of inhibition at 5 µg/disc (Klebsiella pneumoniae [29]): 20 mm | zone of inhibition at 25 µg/disc (Pseudomonas aeruginosa [30]): 23 mm | MIC50 (Bacillus subtilis [31]): 0.25 µg/mL (≈ 0.65 µM) | MIC90 (Bacillus subtilis [31]): 1.2 µg/mL (≈ 3.12 µM) | zone of inhibition at 5 µg/disc (Salmonella typhimurium [32]): 10 mm | zone of inhibition at 15 µg/disc (Staphylococcus aureus [33]): 26 mm | MIC50 (Escherichia coli [34]): 0.06 µg/mL (≈ 0.156 µM) | MIC90 (Escherichia coli [34]): 0.25 µg/mL (≈ 0.65 µM) | zone of inhibition at 5 µg/disc (Escherichia coli [35]): 10 mm | zone of inhibition at 15 µg/disc (Salmonella typhimurium [36]): 18 mm
